In paper PMC3057608 (Cancer research, 2011):
Read-outs that look alike come from different tables or passages of the source. Each block holds one compound with its values, some of them ahead of it.

Key:
HCC1937 cells [1] = assay: Neutral comet assay, BRCA1-null cells; type: cell-based
CAPAN1 cells [2] = assay: Neutral comet assay, BRCA2-null cells; type: cell-based
HCC1937 cells [3] = assay: Clonogenic assay, BRCA1-null cells; type: cell-based
CAPAN1 cells [4] = assay: Clonogenic assay, BRCA2-null cells; type: cell-based
DNA-PKcs [5] = biological target: T1, DNA-PKcs (Homo sapiens, UniProt P78527); assay: ELISA of GNFRYLAPP/DNA-PKcs interaction; type: binding; conditions: pure DNA-PK, 1 μM ATP, sonicated DNA, 37°C 1 h, fluorescence read-out (Fig. 4B)
Outline: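 Bait wells: streptavidin plates coated with 100 ng biotinylated linearized pSP72 or 10 ng biotinylated test peptide (or biotinylated scrambled control), or adsorption plates coated with 250 units pure DNA-PK. After blocking, prey is added for 1 h at 37°C with 1 μM ATP, sonicated DNA (50 ng/μL) and protease/phosphatase inhibitors. Non-biotinylated test or scrambled peptide serves as competitor. DNA-PKcs is read with fluorophore-conjugated antibodies and peptide with FITC-streptavidin (1:500) on a fluorescence plate reader.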

DNA-PKcs [6] = biological target: T1, DNA-PKcs; assay: DNA-PKcs kinase assay; type: biochemical; conditions: for DNA-PKcs inhibition by truncated/mutant/phosphorylated peptide derivatives: alanine scanning and mutant peptides, DNA-PKcs kinase activity (Fig. 6A)
DNA-PKcs [7] = biological target: T1, DNA-PKcs; assay: Protease protection assay; type: biochemical; conditions: 10 μM, trypsin 0.01% 8 min 37°C, immunoblot (Fig. 4H)
KS1767 cells = assay: Nuclear focus formation after irradiation, DNA-PKcs +/+ cells; type: cell-based, human; conditions: 10 μM
Outline: (§1)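 Peptides at 10 μM are added to growth medium 72 h before irradiation or mock-irradiation (137Cs, 333 cGy per minute). Cells are grown on coverslips and fixed 3 min in ice-cold acetone:methanol 1:1 at set times after irradiation. They are blocked 1 h at room temperature in 5% goat serum, with primary reagents in 1% BSA overnight at 4°C and secondary reagents 1 h at room temperature. Foci are imaged by inverted fluorescence microscopy.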

M059J cells = assay: Nuclear focus formation after irradiation, DNA-PK -/- cells; type: cell-based; conditions: 10 μM, 1 h after 3 Gy, FITC-streptavidin (Fig. 5A left)
Outline: as §1

[8] = test system: Phosphorylated DNA-PKcs (T2609) in KS1767 cells; assay: DNA-PKcs autophosphorylation; type: cell-based, human; conditions: KS1767, 10 μM, 30 minutes after 3 Gy (Fig. 5B)
Outline: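 Peptides, penetratin-fused test or scrambled control at 10 μM, are added to standard growth medium of KS1767 Kaposi sarcoma cells 72 h before irradiation or mock-irradiation. Irradiation uses a 137Cs source at 333 cGy per minute.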

Compound: COc1cc(C=O)c([N+](=O)[O-])cc1OC [DMNB, reference compound]
residual double-strand breaks by neutral comet assay (HCC1937 cells [1]): increased residual double-strand breaks
residual double-strand breaks by neutral comet assay (CAPAN1 cells [2]): increased residual double-strand breaks
radiosensitivity by clonogenic assay (HCC1937 cells [3]): increased radiosensitivity
radiosensitivity by clonogenic assay (CAPAN1 cells [4]): increased radiosensitivity

Compound: GNFRYLAPP
interaction with DNA-PKcs by ELISA (DNA-PKcs [5]): sufficient for attracting
phosphorylation of the peptide itself by DNA-PKcs (DNA-PKcs [6]; Fig. 4C): not phosphorylated
mode of DNA-PKcs inhibition (DNA-PKcs [6]; conclusion from binding, kinase and protease protection data): non-competitive inhibitor
effect on DNA-PKcs phosphorylation of its p53-derived consensus substrate (DNA-PKcs [6]; pure DNA-PK, increasing molar ratios of peptide to substrate (Fig. 4C)): progressively inhibited
effect on DNA-induced protection of DNA-PKcs from trypsin digestion (DNA-PKcs [7]): prevented the protection from trypsin digestion

Compound: GNFRYLAPP-pen
nuclear focus formation of biotinylated peptide (KS1767 cells; KS1767 (DNA-PKcs +/+), 1 h after 3 Gy, FITC-streptavidin (Fig. 5A left)): formed foci
resolution of peptide foci over time after irradiation (KS1767 cells; KS1767, 3 Gy, majority of cells retaining foci as late as 12 hours (Fig. 5A right)): slow resolution
nuclear focus formation of biotinylated peptide (M059J cells): did not form foci
phosphorylated DNA-PKcs (T2609) signal after irradiation [8]: no signal was detected
residual double-strand breaks by neutral comet assay (HCC1937 cells [1]; HCC1937 (BRCA1-null), 10 μM, 72 h pre-incubation, 3 and 6 hours after 6 Gy (Fig. 5C)): increased residual double-strand breaks
residual double-strand breaks by neutral comet assay (CAPAN1 cells [2]; CAPAN1 (BRCA2-null), 10 μM, 72 h pre-incubation, 3 and 6 hours after 6 Gy (Fig. 5C)): increased residual double-strand breaks
radiosensitivity by clonogenic assay (HCC1937 cells [3]; HCC1937 (BRCA1-null), 10 μM, 72 h pre-incubation (Fig. 5D-E)): increased radiosensitivity
radiosensitivity by clonogenic assay (CAPAN1 cells [4]; CAPAN1 (BRCA2-null), 10 μM, 72 h pre-incubation (Fig. 5D-E)): increased radiosensitivity

Next, values leading:

DNA-PKcs inhibition by truncated/mutant/phosphorylated peptide derivatives (DNA-PKcs [6]): abolished
Compound: GSFRYL

DNA-PKcs inhibition by truncated/mutant/phosphorylated peptide derivatives (DNA-PKcs [6]): reestablished DNA-PKcs inhibition
Compound: GpSFRYL

interaction with DNA-PKcs by ELISA (DNA-PKcs [5]): no detectable interaction
Compound: RYPAGLPFL [scrambled peptide, reference compound]
